Source: ChEMBL document CHEMBL1926589, “2-Anilinonicotinyl linked 2-aminobenzothiazoles and [1,2,4]triazolo[1,5-b] [1,2,4]benzothiadiazine conjugates as potential mitochondrial apoptotic inducers” (Bioorg Med Chem, 2011)
Calls of active or inactive are those of the source. No cut-off for these calls is given here.

Key:
IMR-32 = assay: Growth inhibition of human IMR32 cells at 10 uM by sulforhodamine B assay; format: functional; conditions: read-out: GI
Summary of the method: (§1)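 Single-dose 10 µM screen by sulforhodamine B assay, reported as percent inhibition of cell proliferation. Cells grown in medium with 10% heat-inactivated FBS at 37 °C, 5% CO2, and treated at about 70% confluence or in log phase. Compounds dissolved in DMSO; controls received vehicle (<0.5% v/v).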

SK-N-SH = assay: Growth inhibition of human SK-N-SH cells at 10 uM by sulforhodamine B assay; format: functional; conditions: read-out: GI; summary of the method: as §1
SW-620 = assay: Growth inhibition of human SW620 cells at 10 uM by sulforhodamine B assay; format: functional; conditions: read-out: GI; summary of the method: as §1
HCT-15 = assay: Growth inhibition of human HCT15 cells at 10 uM by sulforhodamine B assay; format: functional; conditions: read-out: GI; summary of the method: as §1
DU-145 = assay: Growth inhibition of human DU145 cells at 10 uM by sulforhodamine B assay; format: functional; conditions: read-out: GI; summary of the method: as §1
A549 = assay: Growth inhibition of human A549 cells at 10 uM by sulforhodamine B assay; format: functional; conditions: read-out: GI; summary of the method: as §1
HEp-2 = assay: Growth inhibition of human Hep2 cells at 10 uM by sulforhodamine B assay; format: functional; conditions: read-out: GI; summary of the method: as §1
OVCAR-5 = assay: Growth inhibition of human OVCAR5 cells at 10 uM by sulforhodamine B assay; format: functional; conditions: read-out: GI; summary of the method: as §1
CV-1 = assay: Growth inhibition of african green monkey CV1 cells after 48 hrs by MTT assay; format: cell-based; conditions: Chlorocebus aethiops, CV-1, 48 h
[1] = Therapeutic ratio of IC50 for african green monkey CV1 cells to IC50 for human HL60 cells; format: ADME, cell-based, HL-60; conditions: CV1 cells and HL60 cells, read-out: Ratio IC50
HL-60 [2] = assay: Induction of apoptosis in human HL60 cells assessed as caspase3 activation using DEVD-AFC as substrate at 1 uM after 24 hrs by fluorimetry relative to control; format: functional
Summary of the method: (§2)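 HL-60 cells (2 x 10^6) treated 24 h, washed and lysed. Caspase-3, -8 and -9 activities in lysates measured fluorometrically with a commercial caspase fluorescent assay kit. Two independent experiments, each in duplicate.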

HL-60 [3] = assay: Induction of apoptosis in human HL60 cells assessed as caspase8 activation using IETD-AFC as substrate at 1 uM after 24 hrs by fluorimetry relative to control; format: functional; summary of the method: as §2
HL-60 [4] = assay: Cell cycle arrest in human HL60 cells assessed as accumulation at sub-G0 phase measuring DNA damage at 1 uM after 24 hrs using propidium iodide staining by flow cytometry (reference value: 1%); format: functional
Summary of the method: (§3)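 HL-60 cells (1 x 10^5 per 1.5 mL) treated 24 h, then fixed in 70% cold ethanol at −20 °C overnight. RNase digestion (400 µg/ml) at 37 °C for 45 min, then propidium iodide (10 µg/ml) for 30 min. Flow cytometry on 10,000 events, FL2-A vs FL2-W, with doublet discrimination. Sub-G0 (hypodiploid) peak taken as apoptotic cells. Mean ± SD of three independent experiments.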

HL-60 [5] = assay: Cell cycle arrest in human HL60 cells assessed as accumulation at G1 phase at 1 uM after 24 hrs using propidium iodide staining by flow cytometry; format: functional, cell-based; summary of the method: as §3
HL-60 [6] = assay: Cell cycle arrest in human HL60 cells assessed as accumulation at S phase at 1 uM after 24 hrs using propidium iodide staining by flow cytometry; format: functional, cell-based; summary of the method: as §3
HL-60 [7] = assay: Inhibition of Bcl-2 expression in human HL60 cells at 1 uM after 24 hrs by Western blotting; format: functional, cell-based
Summary of the method: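 HL-60 cells treated 24 h and lysed in RIPA buffer on ice; protein measured by Bradford against a BSA standard. 50 µg resolved by SDS-PAGE and transferred to PVDF, blocked in 5% milk/TBST, then primary antibodies 1:1000 for 2 h and HRP secondary 1:1000 for 1 h. ECL detection with β-actin as loading control; bands quantified by densitometry.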

HL-60 [8] = assay: Induction of apoptosis in human HL60 cells assessed as smoothening of surface at 1 uM after 12 hrs by scanning electron microscopy; format: functional, cell-based
Summary of the method: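 HL-60 cells at 2 x 10^5/ml in 10% FCS medium exposed to 0.5 or 1 µM for 6–48 h; DMSO vehicle controls. Cells fixed in 2.5% glutaraldehyde in 0.1 M phosphate (pH 7.2) at 4 °C for 1 h, post-fixed in 1% OsO4 and ethanol-dehydrated. Critical-point dried, gold-coated, and imaged by SEM at 40 kV.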

HL-60 [9] = assay: Induction of apoptosis in human HL60 cells assessed as nuclear fragmentation at 1 uM after 24 hrs by DAPI staining-based fluorescence microscopy; format: functional, cell-based
Summary of the method: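 HL-60 or PC-3 cells treated at 1 µM for 24 h. Air-dried smears fixed in methanol at −20 °C for 20 min and stained with DAPI (1 µg/mL) for 20 min at room temperature in the dark. Mounted in 90% glycerol/PBS and examined by fluorescence microscopy for nuclear morphology.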

O=C(Nc1nc2ccc([N+](=O)[O-])cc2s1)c1cccnc1Nc1cc(F)c(F)c(F)c1
inhibition of growth at 10 µM (IMR-32): 72%
inhibition of growth at 10 µM (SK-N-SH): 49%
inhibition of growth at 10 µM (SW-620): 70%
inhibition of growth at 10 µM (HCT-15): 62%
inhibition of growth at 10 µM (DU-145): 39%
inhibition of growth at 10 µM (A549): 27%
inhibition of growth at 10 µM (HEp-2): 0%
inhibition of growth at 10 µM (OVCAR-5): 52%
IC50 (CV-1): > 100 µM
selectivity ratio [1]: > 1250
fold change (FC) (HL-60 [2]): 2
fold change (FC) (HL-60 [3]): 2
Activity (HL-60 [4]): 94%
Activity (HL-60 [5]): inactive
Activity (HL-60 [6]): inactive
inhibition (HL-60 [7]): inactive
Activity (HL-60 [8]): Active
Activity (HL-60 [9]): Active
